Laboratory results from ChEMBL document CHEMBL1134337, “Behavioral approach to nondyskinetic dopamine antagonists: identification of seroquel” (J Med Chem, 2001).

What was measured:
Mus musculus [1] = assay: Antagonism of apomorphine induced climbing was determined in female swiss -Webster mice after (ip) administration of 40 mg/kg; assay type: functional
How it was run: (§1)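 Female Swiss-Webster mice (about 20 g) were fasted about 24 h, then given test compound or vehicle ip or po (N = 20 per group). Vehicle was 0.5% w/w hydroxypropylmethylcellulose with 0.1% w/w Tween 80 in water. After 30 min, mice received apomorphine HCl 1.25 mg/kg sc. At 13 min, each mouse was watched for 1 min; score was mean of highest and lowest rung of 27. Groups were compared with vehicle by Student's t-test.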

Mus musculus [2] = assay: Antagonism of apomorphine induced climbing was determined in female swiss -Webster mice after (ip) administration of 80 mg/kg; assay type: functional; how it was run: as §1
[3] = target: D(2) dopamine receptor (Rattus norvegicus) (UniProt P61169); assay: Binding affinity at dopamine receptor D2 from rat by spiropiperidone displacement.
D(2) dopamine receptor (Rattus norvegicus), sequence (P61169 whole entry): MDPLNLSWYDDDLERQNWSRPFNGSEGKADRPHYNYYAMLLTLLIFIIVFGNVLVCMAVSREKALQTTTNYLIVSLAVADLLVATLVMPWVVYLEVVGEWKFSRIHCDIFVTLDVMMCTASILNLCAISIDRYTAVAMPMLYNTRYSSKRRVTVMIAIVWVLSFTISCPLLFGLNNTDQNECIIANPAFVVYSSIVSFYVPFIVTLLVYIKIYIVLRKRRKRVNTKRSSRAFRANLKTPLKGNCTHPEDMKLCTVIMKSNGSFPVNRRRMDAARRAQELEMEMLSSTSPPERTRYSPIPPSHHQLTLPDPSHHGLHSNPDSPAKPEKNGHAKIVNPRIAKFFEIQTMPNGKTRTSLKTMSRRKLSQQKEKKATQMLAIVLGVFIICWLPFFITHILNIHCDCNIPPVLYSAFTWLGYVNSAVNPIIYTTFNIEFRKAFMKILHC
How it was run: (§2)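 D2 receptor binding was read as % displacement of spiropiperidone, with test compound at 1000 nM unless stated otherwise. IC50 values used at least five concentrations per compound in triplicate. Each value is the mean of two replicate experiments differing by 5% or less.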

[4] = Number of animals showing dyskinesias was determined in haloperidol sensitized 4 cebus monkeys after (po) administration of 40 mg/kg; assay type: functional
How it was run: (§3)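 Adult female and male Cebus monkeys sensitized with oral haloperidol 1 mg/kg once per week until dyskinetic reactions occurred. Test drug given orally (2 mL/kg) in 0.5% w/w hydroxypropylmethylcellulose with 0.1% w/w Tween 80 in distilled water, at least 2 weeks between treatments. Two observers watched continuously for 6-7 h, recording reaction type and severity every 30 min. Score is monkeys with dyskinesias/monkeys tested.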

Mus musculus [5] = assay: Antagonism of apomorphine induced swimming was determined in female swiss -Webster mice after (ip) administration of 20 mg/kg; assay type: functional
Mus musculus [6] = assay: Antagonism of apomorphine induced swimming was determined in female swiss -Webster mice after (ip) administration of 40 mg/kg; assay type: functional
Mus musculus [7] = assay: Antagonism of apomorphine induced swimming was determined in female swiss -Webster mice after (ip) administration of 80 mg/kg; assay type: functional
Mus musculus [8] = assay: Antagonism of apomorphine induced climbing was determined in female swiss -Webster mice after (ip) administration of 20 mg/kg; assay type: functional; how it was run: as §1
Mus musculus [9] = assay: Antagonism of apomorphine induced swimming was determined in female swiss -Wbster mice after (ip) administration of 80 mg/kg; assay type: functional
Mus musculus [10] = assay: Antagonism of apomorphine induced climbing was determined in female swiss -Wbster mice after (ip) administration of 80 mg/kg; assay type: functional; how it was run: as §1
Mus musculus [11] = assay: Antagonism of apomorphine induced swimming was determined in female swiss -Wbster mice after (po) administration of 80 mg/kg; assay type: functional
[12] = Number of animals showing dyskinesias was determined in haloperidol sensitized 13 cebus monkeys after (po) administration of 10 mg/kg; assay type: functional
How it was run: (§4)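 Adult male and female Cebus monkeys sensitized with haloperidol 1 mg/kg po weekly until dyskinetic reactions appeared. Drug given orally (2 mL/kg) in 0.5% w/w hydroxypropylmethylcellulose with 0.1% w/w Tween 80, at least 2 weeks between treatments. Two observers watched continuously for 6–7 h, logging reaction type and severity every 30 min. Score is the number of monkeys with dyskinesias over the number tested.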

[13] = Number of animals showing dyskinesias was determined in haloperidol sensitized 13 cebus monkeys after (po) administration of 20 mg/kg; assay type: functional; how it was run: as §4
Mus musculus [14] = assay: Antagonism of apomorphine induced climbing was determined in female swiss -Wbster mice after (ip) administration of 20 mg/kg; assay type: functional; how it was run: as §1
Mus musculus [15] = assay: Antagonism of apomorphine induced climbing was determined in female swiss -Wbster mice after (po) administration of 80 mg/kg; assay type: functional; how it was run: as §1
Mus musculus [16] = assay: Antagonism of apomorphine induced climbing was determined in female swiss -Wbster mice after (ip) administration of 40 mg/kg; assay type: functional; how it was run: as §1
Mus musculus [17] = assay: Antagonism of apomorphine induced swimming was determined in female swiss -Wbster mice after (po) administration of 40 mg/kg; assay type: functional
Mus musculus [18] = assay: Antagonism of apomorphine induced swimming was determined in female swiss -Wbster mice after (po) administration of 20 mg/kg; assay type: functional
Mus musculus [19] = assay: Antagonism of apomorphine induced climbing was determined in female swiss -Wbster mice after (po) administration of 40 mg/kg; assay type: functional; how it was run: as §1
Mus musculus [20] = assay: Antagonism of apomorphine induced climbing was determined in female swiss -Wbster mice after (po) administration of 20 mg/kg; assay type: functional; how it was run: as §1
Mus musculus [21] = assay: Antagonism of apomorphine induced swimming was determined in female swiss -Wbster mice after (po) administration of 10 mg/kg; assay type: functional
Mus musculus [22] = assay: Antagonism of apomorphine induced climbing was determined in female swiss -Webster mice after (ip) administration of 5 mg/kg; assay type: functional; how it was run: as §1
Mus musculus [23] = assay: Antagonism of apomorphine induced climbing was determined in female swiss -Webster mice after (p.o.) +SKF525A administration of 5 mg/kg; assay type: functional; conditions: route oral; how it was run: as §1
Mus musculus [24] = assay: Antagonism of apomorphine induced climbing was determined in female swiss -Webster mice after (ip) administration of 10 mg/kg; assay type: functional; how it was run: as §1
Mus musculus [25] = assay: Antagonism of apomorphine induced climbing was determined in female swiss -Webster mice after (p.o.) +SKF525A administration of 20 mg/kg; assay type: functional; conditions: route oral; how it was run: as §1
D(2) dopamine receptor = D(2) dopamine receptor (Rattus norvegicus, UniProt P61169); assay: Inhibition of spiropiperidone binding at dopamine receptor D2 of rat.
D(2) dopamine receptor, sequence (P61169 whole entry): as above

Mus musculus [26] = assay: Antagonism of apomorphine induced climbing was determined in female swiss -Webster mice after (po) administration of 10 mg/kg; assay type: functional; how it was run: as §1
Mus musculus [27] = assay: Antagonism of apomorphine induced climbing was determined in female swiss -Webster mice after (ip) administration of 2.5 mg/kg; assay type: functional; how it was run: as §1
Mus musculus [28] = assay: Antagonism of apomorphine induced climbing was determined in female swiss -Webster mice after (po) administration of 5 mg/kg; assay type: functional; how it was run: as §1
Mus musculus [29] = assay: Antagonism of apomorphine induced climbing was determined in female swiss -Webster mice after (po) administration of 20 mg/kg; assay type: functional; how it was run: as §1
Mus musculus [30] = assay: Antagonism of apomorphine induced climbing was determined in female swiss -Webster mice after (p.o.) +SKF525A administration of 10 mg/kg; assay type: functional; conditions: route oral; how it was run: as §1
[31] = Number of animals showing dyskinesias was determined in haloperidol sensitized 2 cebus monkeys after (po) administration of 20 mg/kg; assay type: functional; how it was run: as §3
Mus musculus [32] = assay: Antagonism of apomorphine induced climbing was determined in female swiss -Wbster mice after (ip) administration of 10 mg/kg; assay type: functional; how it was run: as §1
[33] = Number of animals showing dyskinesias was determined in haloperidol sensitized 2 cebus monkeys after (po) administration of 80 mg/kg; assay type: functional; how it was run: as §3
[34] = Number of animals showing dyskinesias was determined in haloperidol sensitized 2 cebus monkeys after (po) administration of 40 mg/kg; assay type: functional; how it was run: as §3
[35] = target: D(2) dopamine receptor (Rattus norvegicus) (UniProt P61169); assay: Inhibitory activity for the displacement of spiropiperidone (1000 nM) from dopamine D2 receptor of rat; how it was run: as §2
Mus musculus [36] = assay: Antagonism of apomorphine induced swimming was determined in female swiss -Webster mice after (ip) administration of 10 mg/kg; assay type: functional
Mus musculus [37] = assay: Antagonism of apomorphine induced swimming was determined in female swiss -Webster mice after (ip) administration of 5 mg/kg; assay type: functional
Mus musculus [38] = assay: Antagonism of apomorphine induced swimming was determined in female swiss -Wbster mice after (ip) administration of 40 mg/kg; assay type: functional

## CN1CCN(C2=Nc3cc(Cl)ccc3Oc3ccccc32)CC1 [ISOLOXAPINE]
Mus musculus [1]
  Activity: 20
Mus musculus [2]
  Activity: 14
[3]
  % displacement of spiropiperidone: 48%

## OCCOCCN1CCN(C2=Nc3ccccc3Cc3sccc32)CC1
Mus musculus [1]
  Activity: 21
Mus musculus [2]
  Activity: 7

## OCC1COCC(CN2CCN(C3=Nc4ccccc4Sc4ccccc43)CC2)O1 (centres undefined)
[4]
  No of monkeys: 4
Mus musculus [5]
  Activity: 0
Mus musculus [6]
  Activity: 8
Mus musculus [7]
  Activity: 27
Mus musculus [8]
  Activity: 18
Mus musculus [1]
  Activity: 7
Mus musculus [2]
  Activity: 0
[3]
  % displacement of spiropiperidone: 4%

## OCCOCCN1CCN(C2=Nc3cccc(F)c3Sc3ccccc32)CC1
Mus musculus [9]
  Activity: 0
Mus musculus [10]
  Activity: 22
[3]
  % displacement of spiropiperidone: 0%

## OCCOCCN1CCN(C2=Nc3ccccc3Sc3ccccc32)CC1 [QUETIAPINE]
Mus musculus [11]
  Activity: 18
[12]
  No of monkeys: 1
[13]
  No of monkeys: 2
Mus musculus [14]
  Activity: 15
Mus musculus [15]
  Activity: 8
[4]
  No of monkeys: 0
Mus musculus [16]
  Activity: 2
Mus musculus [10]
  Activity: 0
Mus musculus [17]
  Activity: 11
Mus musculus [18]
  Activity: 3
Mus musculus [19]
  Activity: 14
Mus musculus [20]
  Activity: 18
Mus musculus [21]
  Activity: 3

## O=S1(=O)c2ccccc2N=C(N2CCN(CCOCCO)CC2)c2ccccc21
Mus musculus [7]
  Activity: 0
Mus musculus [2]
  Activity: 23

## CN1CCN(C2=Nc3cc(Cl)ccc3Cc3ccccc32)CC1
Mus musculus [1]
  Activity: 24
Mus musculus [2]
  Activity: 25
[3]
  % displacement of spiropiperidone: 40%

## CN1CCN(C2=Nc3ccccc3Cc3ccccc32)CC1 [PERLAPINE]
Mus musculus [22]
  Activity: 9
Mus musculus [23]
  Activity: 24
Mus musculus [24]
  Activity: 7
Mus musculus [25]
  Activity: 16
D(2) dopamine receptor
  IC50: 2700 nM
Mus musculus [26]
  Activity: 9
Mus musculus [8]
  Activity: 0
Mus musculus [27]
  Activity: 9
Mus musculus [28]
  Activity: 20
Mus musculus [29]
  Activity: 2
Mus musculus [30]
  Activity: 20

## OCCOCCN1CCN(C2=Nc3cc(Cl)ccc3Cc3sccc32)CC1
Mus musculus [14]
  Activity: 1
[31]
  No of monkeys: 1
Mus musculus [16]
  Activity: 2
Mus musculus [10]
  Activity: 3
Mus musculus [32]
  Activity: 20
[3]
  % displacement of spiropiperidone: 60%

## CN1CCN(C2=Nc3cc(Cl)ccc3Sc3ccccc32)CC1 [ISOCLOTHIAPINE]
Mus musculus [2]
  Activity: 18
[3]
  % displacement of spiropiperidone: 46%

## OCCOCCN1CCN(C2=Nc3cc(Cl)ccc3Cc3ccccc32)CC1
Mus musculus [11]
  Activity: 2
Mus musculus [14]
  Activity: 19
[31]
  No of monkeys: 0
Mus musculus [15]
  Activity: 1
[33]
  No of monkeys: 0
Mus musculus [16]
  Activity: 6
Mus musculus [10]
  Activity: 2
Mus musculus [17]
  Activity: 1
D(2) dopamine receptor
  IC50: 1000 nM
Mus musculus [19]
  Activity: 26
[34]
  No of monkeys: 0

## COCC(CO)N1CCN(C2=Nc3ccccc3Sc3ccccc32)CC1 (centres undefined)
Mus musculus [7]
  Activity: 0
D(2) dopamine receptor
  IC50: 1640 nM
Mus musculus [2]
  Activity: 21

## OCCOCCN1CCN(C2=Nc3ccc(O)cc3Cc3ccccc32)CC1
Mus musculus [11]
  Activity: 3
Mus musculus [14]
  Activity: 21
Mus musculus [15]
  Activity: 10
Mus musculus [16]
  Activity: 17
Mus musculus [10]
  Activity: 2
Mus musculus [17]
  Activity: 1
Mus musculus [18]
  Activity: 1
Mus musculus [19]
  Activity: 17
Mus musculus [20]
  Activity: 24
[3]
  % displacement of spiropiperidone: 25%

## OCCOCCN1CCN(C2=Nc3cc(O)ccc3Sc3ccccc32)CC1
Mus musculus [9]
  Activity: 0
Mus musculus [10]
  Activity: 24
[3]
  % displacement of spiropiperidone: 24%

## COCC(COC)N1CCN(C2=Nc3ccccc3Sc3ccccc32)CC1
Mus musculus [7]
  Activity: 0
[35]
  inhibition: 4%
Mus musculus [2]
  Activity: 19

## OCCOCCOCCN1CCN(C2=Nc3ccccc3Sc3ccccc32)CC1
Mus musculus [5]
  Activity: 2
Mus musculus [6]
  Activity: <3
Mus musculus [7]
  Activity: <12
D(2) dopamine receptor
  IC50: 1390 nM
Mus musculus [8]
  Activity: 20
Mus musculus [1]
  Activity: 14
Mus musculus [2]
  Activity: <3

## COC[C@H](CN1CCN(C2=Nc3ccccc3Sc3ccccc32)CC1)OC
Mus musculus [6]
  Activity: 3
Mus musculus [7]
  Activity: 13
Mus musculus [1]
  Activity: 19
Mus musculus [2]
  Activity: 1
[3]
  % displacement of spiropiperidone: 10%

## c1ccc2c(c1)N=C(N1CCN(CC3CCCO3)CC1)c1ccccc1S2 (centres undefined)
Mus musculus [22]
  Activity: 21
Mus musculus [36]
  Activity: 7
Mus musculus [5]
  Activity: 16
Mus musculus [6]
  Activity: 26
Mus musculus [24]
  Activity: 9
Mus musculus [7]
  Activity: 37
D(2) dopamine receptor
  IC50: 417 nM
Mus musculus [8]
  Activity: 2
Mus musculus [37]
  Activity: 1
Mus musculus [1]
  Activity: 7
Mus musculus [2]
  Activity: 1
[34]
  No of monkeys: 2

## [O-][S+]1c2ccccc2N=C(N2CCN(CCOCCO)CC2)c2ccccc21 (centres undefined) [SULFOXIDE METABOLITE]
Mus musculus [7]
  Activity: 0
Mus musculus [2]
  Activity: 23

## OCCOCCN1CCN(C2=Nc3ccccc3Oc3ccccc32)CC1
Mus musculus [9]
  Activity: 8
Mus musculus [38]
  Activity: 1
Mus musculus [16]
  Activity: 17
Mus musculus [10]
  Activity: 11
[3]
  % displacement of spiropiperidone: 16%
